Laboratory results as given in ChEMBL document CHEMBL1157790, “3'-bromo analogues of pyrimidine nucleosides as a new class of potent inhibitors of Mycobacterium tuberculosis” (J Med Chem, 2010).
In brackets after ≈: the same amount, converted by molar mass.

Experiments:
[1] = Cytotoxicity against human HuH7 cells after 2 days by XTT assay; format: cell-based, Huh-7
Outline: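 Huh-7 cells seeded at 2 × 10⁴/well and allowed to attach 6-8 h, then exposed to 200, 100, 50, 10 and 1 μg/mL compound, DMSO control, 2 days at 37 °C. XTT reagent added for 4 h at 37 °C; absorbance read at 450-500 nm.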

[2] = Cytotoxicity against human HuH7 cells assessed as incorporation of [3H]thymidine into DNA after 2 days by scintillation counting; format: cell-based, Huh-7
Outline: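 Huh-7 cells plated at 1 × 10⁴/well, compounds at 200, 100, 50, 10 and 1 μg/mL in triplicate, DMSO control, 2 days at 37 °C. Pulsed with 0.5 μCi/well [³H]-thymidine for 12-18 h, harvested onto filters, and incorporated DNA label counted by liquid scintillation.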

[3] = tested on: Mycobacterium tuberculosis; assay: Antimycobacterial activity against Mycobacterium tuberculosis H37Ra at 100 ug/ml after 6 days by microplate alamar blue assay; format: functional; conditions: 144 h
Outline: (§1)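 H37Ra from frozen inoculum, 2.5 × 10⁵ CFU/mL final, in 7H9GC medium; compounds from 10 mg/mL DMSO stock tested at 100, 50, 25, 10, 5 and 1 μg/mL in triplicate, run twice. Incubated 6 days, then alamar blue plus Tween 80 added, read after 24 h visually and by fluorescence. Percent inhibition against bacteria-only and medium-only wells; MIC50 is the lowest concentration giving ~50% inhibition.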

[4] = tested on: Mycobacterium tuberculosis; assay: Antimycobacterial activity against Mycobacterium tuberculosis H37Ra at 10 ug/ml after 6 days by microplate alamar blue assay; format: functional; conditions: 144 h; outline: as §1
[5] = tested on: Mycobacterium tuberculosis; assay: Antimycobacterial activity against Mycobacterium tuberculosis H37Ra at 1 ug/ml after 6 days by microplate alamar blue assay; format: functional; conditions: 144 h; outline: as §1
[6] = tested on: Mycobacterium tuberculosis; assay: Antimycobacterial activity against Mycobacterium tuberculosis H37Ra after 6 days by microplate alamar blue assay; format: functional; conditions: 144 h; outline: as §1
[7] = tested on: Mycobacterium tuberculosis; assay: Antimycobacterial activity against Mycobacterium tuberculosis H37Ra at 25 ug/ml after 4 days; format: functional
Outline: (§2)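 THP-1 cells, 2 × 10⁵/well, differentiated 3 days with 100 nM PMA, then infected 3 h with ~10⁷ CFU H37Ra. Non-phagocytosed bacteria removed. Compounds at 25, 10, 5 or 1 μg/mL in triplicate, rifampicin or isoniazid controls at 2.5 μg/mL, 4 days. Lysates plated in serial dilution on 7H11, colonies counted at 2-3 weeks. Percent CFU reduction versus untreated control; run twice.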

[8] = tested on: Mycobacterium tuberculosis; assay: Antimycobacterial activity against Mycobacterium tuberculosis H37Ra at 10 ug/ml after 4 days; format: functional; outline: as §2
[9] = tested on: Mycobacterium tuberculosis; assay: Antimycobacterial activity against Mycobacterium tuberculosis H37Ra at 25 ug/ml after 6 days by microplate alamar blue assay; format: functional; conditions: 144 h; outline: as §1
[10] = tested on: Mycobacterium tuberculosis; assay: Antimycobacterial activity against Mycobacterium tuberculosis H37Ra at 50 ug/ml after 6 days by microplate alamar blue assay; format: functional; conditions: 144 h; outline: as §1
[11] = tested on: Mycobacterium tuberculosis; assay: Antimycobacterial activity against Mycobacterium tuberculosis H37Ra at 5 to 10 ug/ml after 6 days by microplate alamar blue assay; format: functional; outline: as §1
[12] = tested on: Mycobacterium tuberculosis; assay: Antimycobacterial activity against Mycobacterium tuberculosis H37Ra at 5 ug/ml after 6 days by microplate alamar blue assay; format: functional; conditions: 144 h; outline: as §1
[13] = tested on: Mycobacterium tuberculosis; assay: Antimycobacterial activity against Mycobacterium tuberculosis H37Ra at 2.5 ug/ml after 4 days; format: functional; outline: as §2

Row | Compound | CC50 at 48 h [1] | CC50 at 48 h [2] | inhibition at 100 µg/mL [3] | MIC50 [6] | inhibition at 50 µg/mL [10] | other results
1 | O=c1[nH]c(=O)n([C@H]2C[C@@H](I)[C@@H](CO)O2)cc1F | > 100 µg/mL | > 100 µg/mL | 40% | – | – | –
2 | O=c1ccn([C@@H]2O[C@H](CO)[C@@H](Br)[C@@H]2O)c(=O)[nH]1 | > 100 µg/mL | > 100 µg/mL | 24% | – | – | –
3 | Cc1cn([C@@H]2O[C@H](CO)[C@@H](Br)[C@@H]2O)c(=O)[nH]c1=O | > 100 µg/mL | > 100 µg/mL | 50% | 1 µg/mL (≈ 3.11 µM) | – | inhibition at 10 µg/mL [4]: 75%; inhibition at 1 µg/mL [5]: 50%; Activity [7]: >90%; Activity [8]: 80%
4 | O=c1[nH]c(=O)n([C@@H]2O[C@H](CO)[C@@H](Br)[C@@H]2O)cc1F | > 100 µg/mL | > 100 µg/mL | 91% | 25 µg/mL (≈ 76.9 µM) | – | inhibition at 25 µg/mL [9]: 50%
5 | O=c1ccn([C@@H]2O[C@H](CO)[C@H](O)[C@H]2Br)c(=O)[nH]1 | > 100 µg/mL | > 100 µg/mL | 0% | – | – | –
6 | Cc1cn([C@@H]2O[C@H](CO)[C@H](O)[C@H]2Br)c(=O)[nH]c1=O | > 100 µg/mL | > 100 µg/mL | 80% | 25 µg/mL (≈ 77.9 µM) | 60% | –
7 | Cc1cn([C@H]2C[C@H](Br)[C@@H](CO)O2)c(=O)[nH]c1=O | > 100 µg/mL | > 100 µg/mL | 100% | 5 µg/mL (≈ 16.4 µM) | 82% | Activity [7]: 90%; Activity [8]: 50%; inhibition (INH) [11]: 5%
8 | O=c1[nH]c(=O)n([C@@H]2O[C@H](CO)[C@H](O)[C@H]2Br)cc1F | > 100 µg/mL | > 100 µg/mL | 0% | – | – | inhibition at 25 µg/mL [9]: 50%
9 | O=c1[nH]c(=O)n([C@H]2C[C@H](Br)[C@@H](CO)O2)cc1F | > 100 µg/mL | > 100 µg/mL | 80% | 50 µg/mL (≈ 162 µM) | 50% | –
10 | O=c1[nH]c(=O)n([C@H]2C[C@@H](Br)[C@@H](CO)O2)cc1F | > 100 µg/mL | > 100 µg/mL | 100% | 25 µg/mL (≈ 80.9 µM) | 63% | inhibition at 25 µg/mL [9]: 40%
11 | O=c1[nH]c(=O)n([C@H]2C[C@@H](Cl)[C@@H](CO)O2)cc1F | > 100 µg/mL | > 100 µg/mL | 90% | 25 µg/mL (≈ 94.5 µM) | 60% | inhibition at 25 µg/mL [9]: 40%
12 | Cc1cn([C@H]2C[C@H](Cl)[C@@H](CO)O2)c(=O)[nH]c1=O | > 100 µg/mL | > 100 µg/mL | 68% | 50 µg/mL (≈ 192 µM) | 50% | –
13 | O=c1[nH]c(=O)n([C@H]2C[C@H](I)[C@@H](CO)O2)cc1F | > 100 µg/mL | > 100 µg/mL | 32% | – | – | –
14 | O=c1[nH]c(=O)n([C@H]2C[C@H](Cl)[C@@H](CO)O2)cc1F | > 100 µg/mL | > 100 µg/mL | 40% | – | – | –
15 | Cc1cn([C@H]2C[C@H](I)[C@@H](CO)O2)c(=O)[nH]c1=O | > 100 µg/mL | > 100 µg/mL | 0% | – | – | –
16 | O=c1[nH]c(=O)n([C@H]2C[C@H](F)[C@@H](CO)O2)cc1F | – | – | 0% | – | – | –
17 | Cc1cn([C@H]2C[C@H](F)[C@@H](CO)O2)c(=O)[nH]c1=O [ALOVUDINE] | – | – | 0% | – | – | –
18 | N[C@@H]1CONC1=O [CYCLOSERINE] | – | – | – | 5 µg/mL (≈ 49 µM) | 100% | inhibition at 25 µg/mL [9]: 80%; inhibition at 5 µg/mL [12]: 50%
19 | NNC(=O)c1ccncc1 [ISONIAZID] | – | – | – | < 1 µg/mL | – | inhibition at 1 µg/mL [5]: 100%; Activity [13]: >98%
20 | CO[C@H]1/C=C/O[C@@]2(C)Oc3c(C)c(O)c4c(O)c(c(/C=N/N5CCN(C)CC5)c(O)c4c3C2=O)NC(=O)/C(C)=C\C=C\[C@H](C)[C@H](O)[C@@H](C)[C@@H](O)[C@@H](C)[C@H](OC(C)=O)[C@@H]1C [RIFAMPIN] | – | – | – | < 0.5 µg/mL | – | Activity [13]: >98%
